# From ChEMBL document CHEMBL2417509, “Synthesis and biological evaluation of prodigiosene conjugates of porphyrin, estrone and 4-hydroxytamoxifen” (2013)
# How the values were obtained:
# Assay type in all cases: functional
# NCI-H460 = test: Cytotoxicity against human NCI-H460 cells after 2 days by sulforhodamine B assay; conditions: NCI-H460, 48 h
# Summary of the method: (§1)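 NCI60 multi-dose screen, 59 human tumour lines available. Cells exposed to compound across a 5-log mol/L concentration range for 2 days, then fixed and stained with sulphorhodamine B, optical density read. Growth inhibition calculated against time-zero control and untreated cells. GI50 derived from the dose series, average of two replicates.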
# MCF7 = test: Cytotoxicity against human MCF7 cells after 2 days by sulforhodamine B assay; conditions: MCF7, 48 h; summary of the method: as §1
# MDA-MB-468 = test: Cytotoxicity against human MDA-MB-468 cells after 2 days by sulforhodamine B assay; conditions: MDA-MB-468, 48 h; summary of the method: as §1
# RXF 393 = test: Cytotoxicity against human RXF393 cells after 2 days by sulforhodamine B assay; conditions: RXF 393, 48 h; summary of the method: as §1
# HL-60(TB) = test: Cytotoxicity against human HL-60(TB) cells after 2 days by sulforhodamine B assay; conditions: HL-60, 48 h
# Summary of the method: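 NCI60 multi-dose screen: cells exposed to compound over a 5-log mol/L concentration range for 2 days, then fixed and stained with sulphorhodamine B and optical density read. Growth inhibition calculated relative to time-zero control and untreated cells; GI50 reported as average of two replicates.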
# K562 = test: Cytotoxicity against human K562 cells after 2 days by sulforhodamine B assay; conditions: K562, 48 h; summary of the method: as §1
# OVCAR-5 = test: Cytotoxicity against human OVCAR5 cells after 2 days by sulforhodamine B assay; conditions: OVCAR-5, 48 h; summary of the method: as §1
# NCI-H226 = test: Cytotoxicity against human NCI-H226 cells after 2 days by sulforhodamine B assay; conditions: NCI-H226, 48 h; summary of the method: as §1
# [1] = Cytotoxicity against human Hs578T cells after 2 days by sulforhodamine B assay; conditions: Hs-578T, 48 h; summary of the method: as §1
# HCC 2998 = test: Cytotoxicity against human HCC2998 cells after 2 days by sulforhodamine B assay; conditions: HCC 2998, 48 h; summary of the method: as §1
# SF-539 = test: Cytotoxicity against human SF539 cells after 2 days by sulforhodamine B assay; conditions: SF-539, 48 h; summary of the method: as §1
# MOLT-4 = test: Cytotoxicity against human MOLT4 cells after 2 days by sulforhodamine B assay; conditions: MOLT-4, 48 h; summary of the method: as §1
# BT-549 = test: Cytotoxicity against human BT549 cells after 2 days by sulforhodamine B assay; conditions: BT-549, 48 h; summary of the method: as §1
# SK-MEL-2 = test: Cytotoxicity against human SK-MEL-2 cells after 2 days by sulforhodamine B assay; conditions: SK-MEL-2, 48 h; summary of the method: as §1
# MDA-MB-435 = test: Cytotoxicity against human MDA-MB-435 cells after 2 days by sulforhodamine B assay; conditions: MDA-MB-435, 48 h; summary of the method: as §1
# DU-145 = test: Cytotoxicity against human DU145 cells after 2 days by sulforhodamine B assay; conditions: DU-145, 48 h; summary of the method: as §1
# HCT-15 = test: Cytotoxicity against human HCT15 cells after 2 days by sulforhodamine B assay; conditions: HCT-15, 48 h; summary of the method: as §1
# Malme-3M = test: Cytotoxicity against human MALME-3M cells after 2 days by sulforhodamine B assay; conditions: 48 h; summary of the method: as §1
# RPMI-8226 = test: Cytotoxicity against human RPMI8226 cells after 2 days by sulforhodamine B assay; conditions: RPMI-8226, 48 h; summary of the method: as §1
# HCT-116 = test: Cytotoxicity against human HCT116 cells after 2 days by sulforhodamine B assay; conditions: HCT-116, 48 h; summary of the method: as §1
# SF-268 = test: Cytotoxicity against human SF268 cells after 2 days by sulforhodamine B assay; conditions: SF-268, 48 h; summary of the method: as §1
# NCI-H322M = test: Cytotoxicity against human NCI-H322M cells after 2 days by sulforhodamine B assay; conditions: 48 h; summary of the method: as §1
# MDA-MB-231 = test: Cytotoxicity against human MDA-MB-231 cells after 2 days by sulforhodamine B assay; conditions: MDA-MB-231, 48 h; summary of the method: as §1
# CCRF-CEM = test: Cytotoxicity against human CCRF-CEM cells after 2 days by sulforhodamine B assay; conditions: 48 h; summary of the method: as §1
# HOP-92 = test: Cytotoxicity against human HOP92 cells after 2 days by sulforhodamine B assay; conditions: HOP-92, 48 h; summary of the method: as §1
# A549 = test: Cytotoxicity against human A549/ATCC cells after 2 days by sulforhodamine B assay; conditions: A549, 48 h; summary of the method: as §1
# PC-3 = test: Cytotoxicity against human PC3 cells after 2 days by sulforhodamine B assay; conditions: PC-3, 48 h; summary of the method: as §1
# NCI-H23 = test: Cytotoxicity against human NCI-H23 cells after 2 days by sulforhodamine B assay; conditions: NCI-H23, 48 h; summary of the method: as §1
# [2] = read-out: LC50 (the source's name)
smiles,measurement,setting,value
CC/C(=C(/c1ccc(OCCN(C)C)cc1)c1ccc(OC(=O)CCC(=O)C2=C(C)/C(=C/c3[nH]c(-c4ccc[nH]4)cc3OC)N=C2C)cc1)c1ccccc1,GI50,NCI-H460,3.52 µM
same,LC50,NCI-H460,> 100 µM
same,TGI,NCI-H460,14.4 µM
same,GI50,MCF7,0.03 µM
same,LC50 (concentration giving 50% net cell kill),MCF7,39.9 µM
same,TGI,MCF7,2.81 µM
same,GI50,MDA-MB-468,3.06 µM
same,LC50,MDA-MB-468,61.3 µM
same,TGI,MDA-MB-468,15.5 µM
same,GI50,RXF 393,2.35 µM
same,LC50 (concentration killing 50% of cells),RXF 393,73.3 µM
same,TGI,RXF 393,13 µM
same,GI50,HL-60(TB),3.16 µM
same,TGI,HL-60(TB),8.98 µM
same,CC50,HL-60(TB); [2],> 100 µM
same,GI50,K562,2.39 µM
same,LC50 (concentration killing 50% of cells),K562,> 100 µM
same,TGI,K562,6.4 µM
same,GI50,OVCAR-5,6.99 µM
same,LC50,OVCAR-5,53.1 µM
same,TGI,OVCAR-5,22 µM
same,GI50,NCI-H226,6.53 µM
same,LC50,NCI-H226,> 100 µM
same,TGI,NCI-H226,25.2 µM
same,GI50,[1],1.15 µM
same,TGI,[1],4.68 µM
same,CC50,[1]; [2],64.6 µM
same,GI50,HCC 2998,3.83 µM
same,LC50 (50% lethal concentration),HCC 2998,39.9 µM
same,TGI,HCC 2998,14.3 µM
same,GI50,SF-539,2.62 µM
same,LC50,SF-539,40.3 µM
same,TGI,SF-539,9.55 µM
same,GI50,MOLT-4,0.98 µM
same,TGI,MOLT-4,4.22 µM
same,CC50,MOLT-4; [2],> 100 µM
same,GI50,BT-549,4.29 µM
same,LC50 (concentration killing 50% of cells present at time zero),BT-549,66.9 µM
same,TGI,BT-549,21.5 µM
same,GI50,SK-MEL-2,2.45 µM
same,LC50,SK-MEL-2,25.3 µM
same,TGI,SK-MEL-2,6.42 µM
same,GI50,MDA-MB-435,2.55 µM
same,TGI,MDA-MB-435,10.3 µM
same,CC50,MDA-MB-435; [2],50.5 µM
same,GI50,DU-145,3.28 µM
same,LC50 (concentration killing 50% of starting cells),DU-145,41.2 µM
same,TGI,DU-145,16.8 µM
same,GI50,HCT-15,0.93 µM
same,LC50,HCT-15,> 100 µM
same,TGI,HCT-15,4.58 µM
same,GI50,Malme-3M,2.73 µM
same,LC50,Malme-3M,78.4 µM
same,TGI,Malme-3M,6.53 µM
same,GI50,RPMI-8226,1.65 µM
same,LC50 (concentration killing 50% of cells present at time zero),RPMI-8226,> 100 µM
same,TGI,RPMI-8226,5.64 µM
same,GI50,HCT-116,0.82 µM
same,LC50 (concentration killing 50% of cells vs time zero),HCT-116,> 100 µM
same,TGI,HCT-116,3.28 µM
same,GI50,SF-268,2.63 µM
same,LC50 (concentration killing 50% of cells),SF-268,> 100 µM
same,TGI,SF-268,18.3 µM
same,GI50,NCI-H322M,11.6 µM
same,LC50 (concentration killing 50% of cells),NCI-H322M,57.5 µM
same,TGI,NCI-H322M,25.7 µM
same,GI50,MDA-MB-231,0.45 µM
same,LC50,MDA-MB-231,20.3 µM
same,TGI,MDA-MB-231,2.43 µM
same,GI50,CCRF-CEM,0.43 µM
same,TGI,CCRF-CEM,7.21 µM
same,CC50,CCRF-CEM; [2],> 100 µM
same,GI50,HOP-92,0.76 µM
same,TGI,HOP-92,4.12 µM
same,CC50,HOP-92; [2],26.4 µM
same,GI50,A549,2.66 µM
same,LC50 (concentration giving 50% net cell kill),A549,55.9 µM
same,TGI,A549,10.6 µM
same,GI50,PC-3,1.78 µM
same,LC50 (concentration killing 50% of cells),PC-3,51.1 µM
same,TGI,PC-3,17.2 µM
same,GI50,NCI-H23,4.03 µM
same,LC50 (concentration killing 50% of cells),NCI-H23,70 µM
same,TGI,NCI-H23,18.7 µM
